Assay results: publication PMC5648736 (Clinical Pharmacokinetics, 2017)
Where two headings read alike, the source gives them in different places. Marks after values point to notes of the source that are not given here.

Assays:
[1] = format: in vivo, human; conditions: for AUC∞ estimated ratio (95% CI): unadjusted ANCOVA; for C max estimated ratio (90% CI): unadjusted; for t ½: geometric mean (CV%)
[2] = Safety and tolerability of single dose semaglutide 0.5 mg; format: in vivo, human; conditions: single SC 0.5 mg
Method in brief: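 Single 0.5 mg subcutaneous injection into the thigh by pen. ESRD subjects were dosed 1–24 h after haemodialysis, with no dialysis for 48 h after. Monitoring covered AEs, physical exam, ECG, vital signs, plasma glucose and clinical labs (biochemistry, haematology, urinalysis). TEAEs counted from dosing day to follow-up +14 days (~5 weeks). Hypoglycaemia: major = unable to self-treat; minor = self-treated with glucose <3.1 mmol/L. Descriptive statistics.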

[3] = Safety of initial single dose semaglutide 10 µg/kg; format: in vivo, human
Method in brief: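 Initial cohort received a single weight-based dose, with ESRD subjects dosed 1–24 h after haemodialysis. Safety was judged from reported AEs, serious AEs, and gastrointestinal frequency and severity. Hypoglycaemia was classed as major, minor or symptoms-only by ability to self-treat and a 3.1 mmol/L plasma glucose cut-off. This cohort was evaluated for safety only and excluded from pharmacokinetic analysis.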

[4] = cited from earlier work
[5] = ESRD vs normal, adjusted for age, sex, log(weight), single SC 0.5 mg
[6] = mild RI vs normal, adjusted for age, sex, log(weight), single SC 0.5 mg
[7] = moderate RI vs normal, adjusted for age, sex, log(weight), single SC 0.5 mg
[8] = severe RI vs normal, adjusted for age, sex, log(weight), single SC 0.5 mg
[9] = single dose 10 µg/kg, six subjects

For CC[C@H](C)[C@H](NC(=O)[C@H](Cc1ccccc1)NC(=O)[C@H](CCC(=O)O)NC(=O)[C@H](CCCCNC(=O)COCCOCCNC(=O)COCCOCCNC(=O)CC[C@H](NC(=O)CCCCCCCCCCCCCCCCC(=O)O)C(=O)O)NC(=O)[C@H](C)NC(=O)[C@H](C)NC(=O)[C@H](CCC(N)=O)NC(=O)CNC(=O)[C@H](CCC(=O)O)NC(=O)[C@H](CC(C)C)NC(=O)[C@H](Cc1ccc(O)cc1)NC(=O)[C@H](CO)NC(=O)[C@H](CO)NC(=O)[C@@H](NC(=O)[C@H](CC(=O)O)NC(=O)[C@H](CO)NC(=O)[C@@H](NC(=O)[C@H](Cc1ccccc1)NC(=O)[C@@H](NC(=O)CNC(=O)[C@H](CCC(=O)O)NC(=O)C(C)(C)NC(=O)[C@@H](N)Cc1cnc[nH]1)[C@@H](C)O)[C@@H](C)O)C(C)C)C(=O)N[C@@H](C)C(=O)N[C@@H](Cc1c[nH]c2ccccc12)C(=O)N[C@@H](CC(C)C)C(=O)N[C@H](C(=O)N[C@@H](CCCNC(=N)N)C(=O)NCC(=O)N[C@@H](CCCNC(=N)N)C(=O)NCC(=O)O)C(C)C [semaglutide, Semaglutide], the “AUC48 ratio (ESRD group/normal renal function group), adjusted” value ([1]; 0–48 h, without hemodialysis, adjusted for age, sex, body weight, (90% CI)) was 0.81, the “AUC48–96 ratio (ESRD group/normal renal function group), adjusted” value ([1]; 48–96 h, with hemodialysis, adjusted for age, sex, body weight, (90% CI)) was 0.93 and the “effect of hemodialysis on pharmacokinetics” value ([1]; ESRD group, AUC48 vs AUC48–96 ratios) was “hemodialysis did not appear to affect the pharmacokinetics”. The “AUC∞ estimated ratio (95% CI)” value ([1]; ESRD vs normal renal function, single SC 0.5 mg) was 0.99 (0.82–1.19), the “AUC∞ estimated ratio (95% CI), adjusted analysis” value [1, 5] was 1.10 (0.94–1.28) and the “C max estimated ratio (90% CI), adjusted analysis” value [1, 5] was 0.82 (0.66–1.01). The “C max estimated ratio (90% CI)” value ([1]; ESRD vs normal, single SC 0.5 mg) was 0.72 (0.57–0.91), the “t ½” value ([1]; ESRD, single SC 0.5 mg, n=9) was 243 (19)^b h and the “C max lower in subjects with RI than in subjects with normal renal function” value ([1]; all RI groups, adjusted for age, sex, log(weight), single SC 0.5 mg) was 10–20%. The “AUC∞ estimated ratio (95% CI)” value ([1]; mild RI vs normal renal function, single SC 0.5 mg) was 1.01 (0.83–1.21), the “AUC∞ estimated ratio (95% CI), adjusted analysis” value [1, 6] was 0.99 (0.85–1.16) and the “C max estimated ratio (90% CI), adjusted analysis” value [1, 6] was 0.90 (0.73–1.11). For the same compound, the “C max estimated ratio (90% CI)” value ([1]; mild RI vs normal, single SC 0.5 mg) was 0.95 (0.76–1.20), the “t ½” value ([1]; mild RI, single SC 0.5 mg, n=9) was 169 (14)^b h and the “mean C max across the other groups” value ([1]; mild, moderate and severe RI groups, single SC 0.5 mg) was 9.0 to 9.8 nM. The “AUC∞ estimated ratio (95% CI)” value ([1]; moderate RI vs normal renal function, single SC 0.5 mg) was 1.15 (0.96–1.38), the “AUC∞ estimated ratio (95% CI), adjusted analysis” value [1, 7] was 1.07 (0.91–1.27) and the “C max estimated ratio (90% CI), adjusted analysis” value [1, 7] was 0.79 (0.64–0.99). For the same compound, the “C max estimated ratio (90% CI)” value ([1]; moderate RI vs normal, single SC 0.5 mg) was 0.88 (0.70–1.10), the “t ½” value ([1]; moderate RI, single SC 0.5 mg, n=10) was 201 (14)^c h and the “t max range across the groups” value ([1]; range of group medians, single SC 0.5 mg) was 24 to 51 h. The “AUC∞ estimated ratio (95% CI)” value ([1]; severe RI vs normal renal function, single SC 0.5 mg) was 1.22 (1.02–1.47), the “AUC∞ estimated ratio (95% CI), adjusted analysis” value [1, 8] was 1.13 (0.97–1.32) and the “C max estimated ratio (90% CI), adjusted analysis” value [1, 8] was 0.86 (0.70–1.06). For the same compound, the “C max estimated ratio (90% CI)” value ([1]; severe RI vs normal, single SC 0.5 mg) was 0.95 (0.75–1.19), the increase in exposure ([1]; subjects with CLCR 10 mL/min versus CLCR 90 mL/min, from slope −0.06) was 14% and the “vital signs, electrocardiogram, physical examinations, clinical laboratory assessments” value ([2]; all groups) was “No clinically significant values or appreciable changes”. For the same compound, the “serious or severe TEAEs” value ([2]; all groups, n=56) was “none were serious or severe”, the minor hypoglycemia ([2]; moderate RI and ESRD groups) was “one subject with moderate RI and one with ESRD experienced minor hypoglycemia” and the symptoms-only hypoglycemia ([2]; moderate RI group) was “two subjects in the moderate RI group experienced symptoms-only hypoglycemia”. The major hypoglycemic events ([2]; one subject with severe RI without type 2 diabetes) was “two major hypoglycemic events”, the “tolerability as starting dose” value ([3]; single dose 10 µg/kg (0.7–1.2 mg), six subjects (three severe RI, three ESRD)) was “not considered a tolerable starting dose” and the “minor or symptoms-only hypoglycemia” value [3, 9] was “three experienced minor or symptoms-only hypoglycemia”. For the same compound, the “significant nausea and/or vomiting” value [3, 9] was “five experienced significant nausea and/or vomiting” and the “t ½ in humans” value [4] was “approximately 1 week”.
